Experimental data: ChEMBL document CHEMBL3297654, “Synthesis, antimicrobial and cytotoxic activities, and structure-activity relationships of gypsogenin derivatives against human cancer cells” (Eur J Med Chem, 2014)
≈ marks a conversion by molar mass, not a printed value. Calls of active or inactive are those of the source. The calls are words filed in the database; no cut-off is given here.

Tests used:
Salmonella typhimurium = assay: Antimicrobial activity against Salmonella typhimurium ATCC 14028 assessed as zone of inhibition at 30 uL for 24 hrs at 37 degC by disk diffusion test; format: functional, organism-based; settings: Salmonella enterica subsp. enterica serovar Typhimurium
Summary of the method: (§1)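 Compound (30 µL of a fresh 1000 µg/mL DMSO stock) goes into a 6 mm well cut in Mueller Hinton agar inoculated with 0.1 mL broth culture adjusted to 0.5 McFarland (about 1×10^8 cells/mL). Plates are incubated 24 h at 37 °C, then zone of inhibition diameter is measured in mm.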

Proteus vulgaris = assay: Antimicrobial activity against Proteus vulgaris ATCC 33420 assessed as zone of inhibition at 30 uL for 24 hrs at 37 degC by disk diffusion test; format: functional, organism-based; summary of the method: as §1
Klebsiella pneumoniae = assay: Antimicrobial activity against Klebsiella pneumoniae ATCC 13882 assessed as zone of inhibition at 30 uL for 24 hrs at 37 degC by disk diffusion test; format: functional, organism-based; summary of the method: as §1
MCF7 [1] = assay: Induction of apoptosis in human MCF7 cells at 20 uM after 48 hrs by Hoechst 33258/propidium iodide staining based phase contrast microscopic analysis; format: functional
Summary of the method: (§2)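 Cells in 48-well plates treated with 0.5, 10, 20 or 40 µM for 24 and 48 h. Values are read at 48 h, 20 µM for test agents and 0.5 µM for controls. Staining is Hoechst 33258/propidium iodide double staining with fluorescence microscopy. Blue nuclei are viable or early-to-mid apoptotic, and pink nuclei are late apoptotic or necrotic. Apoptosis and necrosis are scored from chromatin condensation as % of cells. Cells are grown at 37 °C in 5% CO2 in RPMI, DMEM or McCoy's 5A with 10–15% heat-inactivated FCS.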

MCF7 [2] = assay: Induction of necrosis in human MCF7 cells at 20 uM after 48 hrs by Hoechst 33258/propidium iodide staining based phase contrast microscopic analysis; format: functional; summary of the method: as §2
Bacillus cereus [3] = assay: Antimicrobial activity against Bacillus cereus ATCC 11778 assessed as zone of inhibition at 30 uL for 24 hrs at 30 degC by disk diffusion test; format: functional
Summary of the method: (§3)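 Agar well diffusion on Mueller Hinton agar seeded with 0.1 mL broth culture (18–24 h), adjusted to 0.5 McFarland (about 1×10^8 bacteria or 1×10^6 yeast cells/mL). A 6 mm well is filled with 30 µL of compound from a fresh 1000 µg/mL DMSO stock. Plates are held at 30 °C for 24 h and inhibition zone diameter is read in mm.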

Nakaseomyces glabratus = assay: Antimicrobial activity against Candida glabrata assessed as zone of inhibition at 30 uL for 24 hrs at 30 degC by disk diffusion test; format: functional, organism-based; summary of the method: as §3
Saccharomyces cerevisiae = assay: Antimicrobial activity against Saccharomyces cerevisiae ATCC 9763 assessed as zone of inhibition at 30 uL for 24 hrs at 30 degC by disk diffusion test; format: functional, organism-based; summary of the method: as §3
HT-29 [4] = assay: Induction of apoptosis in human HT-29 cells at 20 uM after 48 hrs by Hoechst 33258/propidium iodide staining based phase contrast microscopic analysis; format: functional; summary of the method: as §2
[5] = tested on: Staphylococcus epidermidis; assay: Antimicrobial activity against Staphylococcus epidermidis ATCC 12228 assessed as zone of inhibition at 30 uL for 24 hrs at 37 degC by disk diffusion test; format: functional, organism-based; summary of the method: as §1
Micrococcus luteus = assay: Antimicrobial activity against Micrococcus luteus ATCC 9341 assessed as zone of inhibition at 30 uL for 24 hrs at 30 degC by disk diffusion test; format: functional, organism-based; summary of the method: as §3
Bacillus thuringiensis [6] = assay: Antimicrobial activity against Bacillus thuringiensis assessed as zone of inhibition at 30 uL for 24 hrs at 30 degC by disk diffusion test; format: functional; summary of the method: as §3
HeLa [7] = assay: Induction of necrosis in human HeLa cells at 20 uM after 48 hrs by Hoechst 33258/propidium iodide staining based phase contrast microscopic analysis; format: functional; summary of the method: as §2
SAOS-2 [8] = assay: Induction of necrosis in human Saos2 cells at 20 uM after 48 hrs by Hoechst 33258/propidium iodide staining based […] microscopic analysis; format: functional; summary of the method: as §2
Escherichia coli = assay: Antimicrobial activity against Escherichia coli ATCC 25922 assessed as zone of inhibition at 30 uL for 24 hrs at 37 degC by disk diffusion test; format: functional, organism-based; summary of the method: as §1
Staphylococcus aureus = assay: Antimicrobial activity against Staphylococcus aureus ATCC 25923 assessed as zone of inhibition at 30 uL for 24 hrs at 37 degC by disk diffusion test; format: functional, organism-based; summary of the method: as §1
Cyberlindnera jadinii = assay: Antimicrobial activity against Candida utilis ATCC 9950 assessed as zone of inhibition at 30 uL for 24 hrs at 30 degC by disk diffusion test; format: functional, organism-based; summary of the method: as §3
Candida tropicalis = assay: Antimicrobial activity against Candida tropicalis assessed as zone of inhibition at 30 uL for 24 hrs at 30 degC by disk diffusion test; format: functional, organism-based; summary of the method: as §3
Bacillus cereus [9] = assay: Antimicrobial activity against Bacillus cereus ATCC 11778 for 24 hrs by microdillution method; format: functional; settings: ATCC 11778, 24 h
Summary of the method: (§4)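 Broth microdilution. Compound is dissolved in DMSO (2 mg/mL) and diluted in Mueller Hinton broth as two-fold serial dilutions from 256 to 0.125 µg/mL. Bacteria are pre-grown in nutrient broth at 30 °C, and the final inoculum is about 10^6 cfu/mL. Tests are incubated 37 °C for 24 h. MIC is the lowest concentration giving complete inhibition. Streptomycin is the positive control.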

Enterococcus faecalis = assay: Antimicrobial activity against Enterococcus faecalis ATCC 29212 assessed as zone of inhibition at 30 uL for 24 hrs at 37 degC by disk diffusion test; format: functional, organism-based; summary of the method: as §1
Bacillus subtilis [10] = assay: Antimicrobial activity against Bacillus subtilis ATCC 6633 assessed as zone of inhibition at 30 uL for 24 hrs at 30 degC by disk diffusion test; format: functional; summary of the method: as §3
HL-60 [11] = assay: Antiproliferative activity against human HL60 cells after 24 and 72 hrs by MTT assay; format: functional, cell-based
Summary of the method: (§5)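 ATCC human cell lines are kept in RPMI, DMEM or McCoy's 5A with 10–15% heat-inactivated FCS at 37 °C and 5% CO2. They are seeded at 1×10^4–1×10^5 cells/mL in 48-well plates and exposed to 0.5, 10, 20 or 40 µM. Viability is read by MTT (590 nm) at 24 and 72 h. Growth is expressed relative to untreated cells and IC50 is fitted, in triplicate.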

Candida albicans = assay: Antimicrobial activity against Candida albicans ATCC 10231 assessed as zone of inhibition at 30 uL for 24 hrs at 30 degC by disk diffusion test; format: functional, organism-based; summary of the method: as §3
Caco-2 [12] = assay: Induction of necrosis in human Caco2 cells at 20 uM after 48 hrs by Hoechst 33258/propidium iodide staining based phase contrast microscopic analysis; format: functional; summary of the method: as §2
HeLa [13] = assay: Induction of apoptosis in human HeLa cells at 20 uM after 48 hrs by Hoechst 33258/propidium iodide staining based phase contrast microscopic analysis; format: functional; summary of the method: as §2
HeLa [14] = assay: Antiproliferative activity against human HeLa cells after 24 and 72 hrs by MTT assay; format: functional, cell-based; summary of the method: as §5
Caco-2 [15] = assay: Induction of apoptosis in human Caco2 cells at 20 uM after 48 hrs by Hoechst 33258/propidium iodide staining based phase contrast microscopic analysis; format: functional; summary of the method: as §2
MCF7 [16] = assay: Antiproliferative activity against human MCF7 cells after 24 and 72 hrs by MTT assay; format: functional, cell-based; summary of the method: as §5
[17] = Antiproliferative activity against human Saos2 cells after 24 and 72 hrs by MTT assay; format: functional, cell-based; settings: SAOS-2; summary of the method: as §5
HL-60 [18] = assay: Induction of necrosis in human HL60 cells at 20 uM after 48 hrs by Hoechst 33258/propidium iodide staining based phase contrast microscopic analysis; format: functional; summary of the method: as §2
HT-29 [19] = assay: Induction of necrosis in human HT-29 cells at 20 uM after 48 hrs by Hoechst 33258/propidium iodide staining based phase contrast microscopic analysis; format: functional; summary of the method: as §2
Bacillus thuringiensis [20] = assay: Antimicrobial activity against Bacillus thuringiensis for 24 hrs by microdillution method; format: functional; summary of the method: as §4
SAOS-2 [21] = assay: Induction of apoptosis in human Saos2 cells at 20 uM after 48 hrs by Hoechst 33258/propidium iodide staining based phase contrast microscopic analysis; format: functional; summary of the method: as §2
HL-60 [22] = assay: Induction of apoptosis in human HL60 cells at 20 uM after 48 hrs by Hoechst 33258/propidium iodide staining based phase contrast microscopic analysis; format: functional; summary of the method: as §2
HT-29 [23] = assay: Antiproliferative activity against human HT-29 cells after 24 and 72 hrs by MTT assay; format: functional, cell-based; summary of the method: as §5
Pseudomonas aeruginosa = assay: Antimicrobial activity against Pseudomonas aeruginosa ATCC 35032 assessed as zone of inhibition at 30 uL for 24 hrs at 37 degC by disk diffusion test; format: functional, organism-based; summary of the method: as §1
Caco-2 [24] = assay: Antiproliferative activity against human Caco2 cells after 24 and 72 hrs by MTT assay; format: functional, cell-based; summary of the method: as §5
Bacillus subtilis [25] = assay: Antimicrobial activity against Bacillus subtilis ATCC 6633 for 24 hrs by microdillution method; format: functional; settings: ATCC 6633, 24 h; summary of the method: as §4

MIC (Bacillus cereus [9]): 64 µg/mL (≈ 121 µM)
IC50 (HL-60 [11]): 5.98 µM
IC50 (HeLa [14]): 116 µM
IC50 (MCF7 [16]): 10.8 µM
MIC (Bacillus thuringiensis [20]): 64 µg/mL (≈ 121 µM)
IC50 (HT-29 [23]): 6.71 µM
IC50 (Caco-2 [24]): 28.2 µM
MIC (Bacillus subtilis [25]): 32 µg/mL (≈ 60.6 µM)
SMILES: CC(=O)O[C@H]1CC[C@]2(C)[C@H]3CC=C4[C@@H]5CC(C)(C)CC[C@]5(C(=O)O)CC[C@@]4(C)[C@]3(C)CC[C@H]2[C@]1(C)/C=N\O
diameter of the inhibition zone (DIZ) (Salmonella typhimurium): inactive
diameter of the inhibition zone (DIZ) (Proteus vulgaris): inactive
diameter of the inhibition zone (DIZ) (Klebsiella pneumoniae): inactive
Activity (MCF7 [1]): 5%
Activity (MCF7 [2]): 55%
diameter of the inhibition zone (DIZ) (Bacillus cereus [3]): 12 mm
diameter of the inhibition zone (DIZ) (Nakaseomyces glabratus): inactive
diameter of the inhibition zone (DIZ) (Saccharomyces cerevisiae): inactive
Activity (HT-29 [4]): 0.6%
diameter of the inhibition zone (DIZ) [5]: inactive
diameter of the inhibition zone (DIZ) (Micrococcus luteus): inactive
diameter of the inhibition zone (DIZ) (Bacillus thuringiensis [6]): 12 mm
Activity (HeLa [7]): 64%
Activity (SAOS-2 [8]): 46%
diameter of the inhibition zone (DIZ) (Escherichia coli): inactive
diameter of the inhibition zone (DIZ) (Staphylococcus aureus): inactive
diameter of the inhibition zone (DIZ) (Cyberlindnera jadinii): inactive
diameter of the inhibition zone (DIZ) (Candida tropicalis): inactive
diameter of the inhibition zone (DIZ) (Enterococcus faecalis): inactive
diameter of the inhibition zone (DIZ) (Bacillus subtilis [10]): 13 mm
diameter of the inhibition zone (DIZ) (Candida albicans): inactive
Activity (Caco-2 [12]): 17%
Activity (HeLa [13]): 0%
Activity (Caco-2 [15]): 0%
IC50 [17]: 8.95 µM
Activity (HL-60 [18]): 52%
Activity (HT-29 [19]): 28%
Activity (SAOS-2 [21]): 1%
Activity (HL-60 [22]): 6%
diameter of the inhibition zone (DIZ) (Pseudomonas aeruginosa): inactive
